Consider one compound from ChEMBL document CHEMBL4411287, “Discovery and optimization of a series of 3-substituted indazole derivatives as multi-target kinase inhibitors for the treatment of lung squamous cell carcinoma” (Eur J Med Chem, 2019).

≈ marks a conversion by molar mass, not a printed value. Calls of active or inactive are those of the source. No cut-off for these calls is given here.

A word on the inhibition: it is the percentage by which the read-out fell short of the control. Usually IC50 stands for the concentration needed to halve the response being measured. As a reminder, the AUC(0-inf) is total exposure, with the tail of the curve extrapolated. Lower therefore signals low exposure. In general, solubility refers to how much of the substance goes into solution per volume. Higher therefore signals a readily soluble substance.

Data set [1] addresses Platelet-derived growth factor receptor beta (Homo sapiens) (UniProt P09619). Put plainly: Inhibition of PDGFR-beta (unknown origin) at 1000 nM relative to control. The method in brief: (§1)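 ELISA with purified recombinant kinase on plates precoated with poly(Glu,Tyr) 4:1 at 20 µg/mL. ATP 10 µM in HEPES pH 7.4 buffer with MgCl2, MnCl2, Na3VO4 and DTT. Run 60 min at 37 °C. Detected with anti-phosphotyrosine PY99, HRP secondary antibody and o-phenylenediamine, read at 490 nm. Inhibition % = [1 − A490/A490 control]×100. 1% DMSO as negative control.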

Data set [2] in a line: Permeability in human Caco2 cells at 5 uM after 120 mins by LC-MS/MS analysis relative to control. Format: ADME, cell-based. The following applies: Caco-2, read-out: Fabs. The method in brief: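 Caco-2 (C2BBe1) monolayers grown confluent on collagen-coated transwell membranes. Buffer is HBSS with 10 mM HEPES at pH 7.4 and pH 6.8. Compound 5 µM added to the apical or basolateral side; duplicate samples taken at 120 min and analysed by LC-MS/MS. Results given as Papp A→B and B→A and efflux ratio B→A/A→B.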
A general note: Caco-2 monolayers are a common model of the intestinal barrier.

Data set [3] concerns the target Epidermal growth factor receptor (Homo sapiens) (UniProt P00533). Put plainly: Inhibition of EGFR (unknown origin) at 1000 nM relative to control. An outline of the steps: (§2)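 Purified recombinant kinase domains run in ELISA on precoated poly(Glu,Tyr) 4:1 (20 µg/mL) with 10 µM ATP in 50 mM HEPES pH 7.4, 50 mM MgCl2, 0.5 mM MnCl2, 0.2 mM Na3VO4, 1 mM DTT; 1% DMSO control; 60 min at 37 °C. Phosphotyrosine read by PY99 antibody, HRP anti-mouse IgG, OPD/H2O2 at 490 nm; inhibition = [1−A490/A490control]×100%; two separate experiments.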

Data set [4] relates to KG-1. Put plainly: Antiproliferative activity against human KG1 cells after 72 hrs by CCK8 assay. The following applies: KG-1, 72 h.
Data set [5] addresses Receptor tyrosine-protein kinase erbB-2 (Homo sapiens) (UniProt P04626). Put plainly: Inhibition of ErbB2 (unknown origin) at 1000 nM relative to control. The method in brief:
as §2

The test system of data set [6] is T1, Discoidin domain-containing receptor 2 (Homo sapiens), Q16832 [I638F].
T1 sequence (whole entry): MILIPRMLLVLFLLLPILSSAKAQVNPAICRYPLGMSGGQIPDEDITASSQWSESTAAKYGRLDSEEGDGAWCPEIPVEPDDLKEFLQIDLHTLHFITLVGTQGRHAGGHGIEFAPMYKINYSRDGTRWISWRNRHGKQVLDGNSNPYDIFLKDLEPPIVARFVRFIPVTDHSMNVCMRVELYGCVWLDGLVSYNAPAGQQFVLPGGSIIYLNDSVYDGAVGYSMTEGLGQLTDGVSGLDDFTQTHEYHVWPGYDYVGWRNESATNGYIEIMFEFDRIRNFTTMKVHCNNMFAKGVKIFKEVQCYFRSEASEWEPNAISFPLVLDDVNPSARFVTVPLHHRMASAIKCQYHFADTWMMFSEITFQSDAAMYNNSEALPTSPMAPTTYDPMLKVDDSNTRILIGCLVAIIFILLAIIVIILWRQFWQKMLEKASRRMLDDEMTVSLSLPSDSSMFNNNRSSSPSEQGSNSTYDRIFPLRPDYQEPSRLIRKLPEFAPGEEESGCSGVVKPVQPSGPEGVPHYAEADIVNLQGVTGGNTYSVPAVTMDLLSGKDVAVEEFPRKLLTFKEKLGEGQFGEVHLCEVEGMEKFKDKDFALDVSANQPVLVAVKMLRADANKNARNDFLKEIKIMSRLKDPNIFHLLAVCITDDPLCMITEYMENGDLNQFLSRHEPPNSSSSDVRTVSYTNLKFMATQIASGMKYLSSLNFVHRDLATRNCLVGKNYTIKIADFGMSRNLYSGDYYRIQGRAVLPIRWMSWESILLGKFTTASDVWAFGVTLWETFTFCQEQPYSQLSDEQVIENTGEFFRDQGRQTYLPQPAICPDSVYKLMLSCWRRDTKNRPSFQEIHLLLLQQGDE
Put plainly: Inhibition of DDR2 I638F mutant in human NCI-H2286 cells assessed as decrease in AKT phosphorylation at […] after 2 hrs by Western blot analysis. The data set is classed as cell-based. An outline of the steps:
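NCI-H2286 cells exposed to compound for 2 h at 37 °C and lysed in SDS sample buffer. Lysates run on 10% SDS-PAGE and blotted to nitrocellulose. Membranes probed for phospho- and total DDR2, ERK and Akt, with GAPDH as loading control, and detected by HRP secondary antibody and enhanced chemiluminescence.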

Data set [7] deals with Cyclin-dependent kinase 4 (Homo sapiens) (UniProt P11802). The experiment in a line: Inhibition of CDK4 (unknown origin) at 10 nM relative to control.
The target in data set [8] is Tyrosine-protein kinase JAK2 (Homo sapiens) (UniProt O60674). The experiment in a line: Inhibition of JAK2 (unknown origin) at 1000 nM relative to control. The method in brief:
as §2

The nature of data set [9]: AUC (0 to infinity) in ICR(CD-1) mouse at 10 mg/kg, po administered via gavage by triple quadrupole mass spectrometric analysis. Format: ADME, organism-based. More on the design: dose 10 mg/kg, route oral, time infinity. The following applies: in vivo. An outline of the steps: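 Oral gavage at 1 mg/mL in 1% Tween80/water to male ICR mice (18-22 g, n=3). Plasma sampled at 0.25, 0.5, 1, 2, 4, 8 and 24 h, protein precipitated with methanol:acetonitrile (1:1) containing internal standard, and quantified by UPLC-triple quadrupole MS. AUC and MRT were taken from per-animal time-concentration curves. Cmax is the maximum plasma level and Tmax the time to reach it.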

Data set [10] in a line: Solubility of compound. The data set is classed as physicochemical.
Data set [11] concerns the target Cyclin-dependent kinase 4 (Homo sapiens) (UniProt P11802). The experiment in a line: Inhibition of CDK4 (unknown origin) at 1000 nM relative to control.
For data set [12], the target named is Mitogen-activated protein kinase 1 (Homo sapiens) (UniProt P28482). Put plainly: Inhibition of ERK2 (unknown origin) at 100 nM relative to control.
Data set [13] has as its target Focal adhesion kinase 1 (Homo sapiens) (UniProt Q05397). Put plainly: Inhibition of FAK (unknown origin) at 10 nM relative to control. The method in brief: as §2
The target of data set [14] is Epidermal growth factor receptor (Homo sapiens) (UniProt P00533). Put plainly: Inhibition of EGFR (unknown origin) at 10 nM relative to control.
Data set [15] concerns the target Vascular endothelial growth factor receptor 1 (Homo sapiens) (UniProt P17948). Put plainly: Inhibition of VEGFR1 (unknown origin) at 100 nM relative to control. The method in brief: as §1
The subject of data set [16] is KG-1. Put plainly: Antiproliferative activity against FGFR1 fused human KG1 cells after 72 hrs by CCK8 assay. The data set is classed as functional, cell-based. The note with it: KG-1, 72 h. An outline of the steps: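 Cells seeded at low density in growth medium and compounds added the next day. Incubated 72 h, then proliferation read by sulforhodamine B, MTT or CCK-8. IC50 obtained by four-parameter concentration-response curve fitting.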
A general note: Formazan colour is commonly taken as a measure of viable cells.

Chain of Cyclin-dependent kinase 4 (Homo sapiens) (P11802 whole entry): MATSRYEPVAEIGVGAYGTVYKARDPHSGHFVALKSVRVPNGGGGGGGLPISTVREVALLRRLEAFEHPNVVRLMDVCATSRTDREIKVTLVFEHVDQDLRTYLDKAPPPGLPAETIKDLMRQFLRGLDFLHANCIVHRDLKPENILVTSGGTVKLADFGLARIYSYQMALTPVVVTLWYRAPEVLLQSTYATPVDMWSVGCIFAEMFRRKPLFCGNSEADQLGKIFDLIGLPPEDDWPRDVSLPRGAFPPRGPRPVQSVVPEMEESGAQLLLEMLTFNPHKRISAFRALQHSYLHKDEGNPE
Chain of Epidermal growth factor receptor (Homo sapiens) (P00533 whole entry, the tested form may be a part): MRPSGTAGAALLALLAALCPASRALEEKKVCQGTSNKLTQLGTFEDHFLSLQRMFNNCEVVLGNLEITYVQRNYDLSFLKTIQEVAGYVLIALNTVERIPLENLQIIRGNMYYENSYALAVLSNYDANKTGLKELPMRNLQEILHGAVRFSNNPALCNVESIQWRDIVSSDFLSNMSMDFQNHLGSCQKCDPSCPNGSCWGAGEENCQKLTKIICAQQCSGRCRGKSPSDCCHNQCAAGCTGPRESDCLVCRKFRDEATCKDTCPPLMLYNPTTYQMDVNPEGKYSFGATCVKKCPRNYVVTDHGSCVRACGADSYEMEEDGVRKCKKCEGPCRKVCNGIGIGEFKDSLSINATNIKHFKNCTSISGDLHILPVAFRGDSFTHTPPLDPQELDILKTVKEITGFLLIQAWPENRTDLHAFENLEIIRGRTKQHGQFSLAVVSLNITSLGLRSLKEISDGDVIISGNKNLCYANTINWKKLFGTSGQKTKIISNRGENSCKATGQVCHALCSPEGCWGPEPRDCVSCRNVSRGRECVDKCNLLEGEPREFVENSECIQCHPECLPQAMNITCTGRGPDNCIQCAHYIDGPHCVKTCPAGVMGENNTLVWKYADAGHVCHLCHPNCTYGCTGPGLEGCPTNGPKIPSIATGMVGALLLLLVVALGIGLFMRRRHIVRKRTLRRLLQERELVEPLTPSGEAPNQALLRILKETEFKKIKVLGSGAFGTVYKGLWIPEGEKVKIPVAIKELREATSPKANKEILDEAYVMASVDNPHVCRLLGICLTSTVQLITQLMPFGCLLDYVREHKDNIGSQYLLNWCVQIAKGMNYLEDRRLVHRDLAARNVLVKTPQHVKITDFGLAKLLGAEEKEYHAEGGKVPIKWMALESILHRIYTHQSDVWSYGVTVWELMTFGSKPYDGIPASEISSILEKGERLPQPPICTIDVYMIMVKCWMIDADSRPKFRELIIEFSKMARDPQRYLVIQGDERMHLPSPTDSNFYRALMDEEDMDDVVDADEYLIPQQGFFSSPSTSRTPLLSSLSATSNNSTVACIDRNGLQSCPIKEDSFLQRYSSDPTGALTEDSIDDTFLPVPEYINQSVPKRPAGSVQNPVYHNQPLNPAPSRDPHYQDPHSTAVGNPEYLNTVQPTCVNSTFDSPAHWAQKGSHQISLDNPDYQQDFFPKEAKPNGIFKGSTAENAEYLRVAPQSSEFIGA
Chain of Platelet-derived growth factor receptor beta (Homo sapiens) (P09619 whole entry): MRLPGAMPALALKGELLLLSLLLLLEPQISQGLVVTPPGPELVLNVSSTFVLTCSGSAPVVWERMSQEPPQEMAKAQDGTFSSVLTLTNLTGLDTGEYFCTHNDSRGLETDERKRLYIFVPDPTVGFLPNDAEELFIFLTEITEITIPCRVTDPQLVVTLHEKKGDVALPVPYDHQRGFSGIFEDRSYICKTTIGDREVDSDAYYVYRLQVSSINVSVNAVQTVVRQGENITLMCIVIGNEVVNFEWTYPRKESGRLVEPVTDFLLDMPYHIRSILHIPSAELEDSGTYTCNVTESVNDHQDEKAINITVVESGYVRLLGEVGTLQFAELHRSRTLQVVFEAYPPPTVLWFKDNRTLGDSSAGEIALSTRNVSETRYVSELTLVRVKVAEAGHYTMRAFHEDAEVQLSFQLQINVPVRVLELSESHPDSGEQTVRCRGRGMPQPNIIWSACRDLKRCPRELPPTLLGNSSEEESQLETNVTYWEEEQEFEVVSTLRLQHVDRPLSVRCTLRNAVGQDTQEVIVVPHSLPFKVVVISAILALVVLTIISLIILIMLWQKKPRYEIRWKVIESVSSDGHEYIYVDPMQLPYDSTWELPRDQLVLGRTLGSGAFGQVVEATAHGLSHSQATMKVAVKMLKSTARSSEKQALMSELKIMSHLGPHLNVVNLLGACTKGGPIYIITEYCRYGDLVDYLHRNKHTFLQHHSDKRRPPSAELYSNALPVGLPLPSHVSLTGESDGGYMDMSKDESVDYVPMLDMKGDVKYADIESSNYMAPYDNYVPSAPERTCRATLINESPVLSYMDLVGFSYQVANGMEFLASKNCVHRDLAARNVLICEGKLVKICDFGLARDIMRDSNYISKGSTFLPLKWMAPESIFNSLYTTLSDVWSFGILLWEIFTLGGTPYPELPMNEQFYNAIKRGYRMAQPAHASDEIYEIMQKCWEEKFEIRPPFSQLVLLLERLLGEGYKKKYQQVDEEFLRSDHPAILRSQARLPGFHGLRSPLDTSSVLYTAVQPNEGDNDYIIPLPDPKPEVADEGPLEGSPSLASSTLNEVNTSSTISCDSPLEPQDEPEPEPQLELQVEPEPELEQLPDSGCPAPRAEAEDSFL
Chain of Vascular endothelial growth factor receptor 1 (Homo sapiens) (P17948 whole entry, the tested form may be a part): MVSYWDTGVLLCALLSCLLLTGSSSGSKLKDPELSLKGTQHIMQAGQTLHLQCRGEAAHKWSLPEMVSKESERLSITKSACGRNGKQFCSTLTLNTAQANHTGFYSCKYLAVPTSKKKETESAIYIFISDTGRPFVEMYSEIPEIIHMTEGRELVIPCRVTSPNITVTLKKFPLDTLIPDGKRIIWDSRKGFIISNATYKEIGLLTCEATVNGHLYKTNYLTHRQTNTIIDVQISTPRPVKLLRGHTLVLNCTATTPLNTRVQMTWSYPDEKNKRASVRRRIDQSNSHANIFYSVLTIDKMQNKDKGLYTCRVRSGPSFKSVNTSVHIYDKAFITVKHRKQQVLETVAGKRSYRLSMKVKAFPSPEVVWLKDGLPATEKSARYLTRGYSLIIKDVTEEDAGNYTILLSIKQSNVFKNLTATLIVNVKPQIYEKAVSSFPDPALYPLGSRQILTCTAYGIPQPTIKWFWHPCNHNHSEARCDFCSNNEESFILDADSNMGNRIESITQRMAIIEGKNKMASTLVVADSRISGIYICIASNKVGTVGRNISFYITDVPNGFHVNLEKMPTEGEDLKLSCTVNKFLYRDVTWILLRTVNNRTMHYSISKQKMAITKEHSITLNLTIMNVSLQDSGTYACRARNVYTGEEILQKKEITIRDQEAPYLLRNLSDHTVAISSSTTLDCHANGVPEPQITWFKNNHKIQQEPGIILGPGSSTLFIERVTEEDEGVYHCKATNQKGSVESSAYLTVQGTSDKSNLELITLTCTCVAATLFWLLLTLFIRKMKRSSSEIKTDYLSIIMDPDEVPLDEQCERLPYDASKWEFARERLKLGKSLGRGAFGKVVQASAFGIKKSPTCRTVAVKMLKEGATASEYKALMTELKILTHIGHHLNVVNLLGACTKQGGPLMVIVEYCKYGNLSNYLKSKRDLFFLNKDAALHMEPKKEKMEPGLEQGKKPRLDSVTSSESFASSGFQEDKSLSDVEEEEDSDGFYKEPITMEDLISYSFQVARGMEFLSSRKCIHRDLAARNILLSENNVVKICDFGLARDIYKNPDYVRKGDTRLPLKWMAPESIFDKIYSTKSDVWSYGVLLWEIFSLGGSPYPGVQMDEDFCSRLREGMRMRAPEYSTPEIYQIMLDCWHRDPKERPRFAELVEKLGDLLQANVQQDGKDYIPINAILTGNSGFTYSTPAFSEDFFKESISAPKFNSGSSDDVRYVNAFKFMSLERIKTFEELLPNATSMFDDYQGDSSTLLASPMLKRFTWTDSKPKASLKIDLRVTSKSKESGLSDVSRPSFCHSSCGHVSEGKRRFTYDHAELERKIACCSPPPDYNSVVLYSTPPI
Chain of Tyrosine-protein kinase JAK2 (Homo sapiens) (O60674 whole entry): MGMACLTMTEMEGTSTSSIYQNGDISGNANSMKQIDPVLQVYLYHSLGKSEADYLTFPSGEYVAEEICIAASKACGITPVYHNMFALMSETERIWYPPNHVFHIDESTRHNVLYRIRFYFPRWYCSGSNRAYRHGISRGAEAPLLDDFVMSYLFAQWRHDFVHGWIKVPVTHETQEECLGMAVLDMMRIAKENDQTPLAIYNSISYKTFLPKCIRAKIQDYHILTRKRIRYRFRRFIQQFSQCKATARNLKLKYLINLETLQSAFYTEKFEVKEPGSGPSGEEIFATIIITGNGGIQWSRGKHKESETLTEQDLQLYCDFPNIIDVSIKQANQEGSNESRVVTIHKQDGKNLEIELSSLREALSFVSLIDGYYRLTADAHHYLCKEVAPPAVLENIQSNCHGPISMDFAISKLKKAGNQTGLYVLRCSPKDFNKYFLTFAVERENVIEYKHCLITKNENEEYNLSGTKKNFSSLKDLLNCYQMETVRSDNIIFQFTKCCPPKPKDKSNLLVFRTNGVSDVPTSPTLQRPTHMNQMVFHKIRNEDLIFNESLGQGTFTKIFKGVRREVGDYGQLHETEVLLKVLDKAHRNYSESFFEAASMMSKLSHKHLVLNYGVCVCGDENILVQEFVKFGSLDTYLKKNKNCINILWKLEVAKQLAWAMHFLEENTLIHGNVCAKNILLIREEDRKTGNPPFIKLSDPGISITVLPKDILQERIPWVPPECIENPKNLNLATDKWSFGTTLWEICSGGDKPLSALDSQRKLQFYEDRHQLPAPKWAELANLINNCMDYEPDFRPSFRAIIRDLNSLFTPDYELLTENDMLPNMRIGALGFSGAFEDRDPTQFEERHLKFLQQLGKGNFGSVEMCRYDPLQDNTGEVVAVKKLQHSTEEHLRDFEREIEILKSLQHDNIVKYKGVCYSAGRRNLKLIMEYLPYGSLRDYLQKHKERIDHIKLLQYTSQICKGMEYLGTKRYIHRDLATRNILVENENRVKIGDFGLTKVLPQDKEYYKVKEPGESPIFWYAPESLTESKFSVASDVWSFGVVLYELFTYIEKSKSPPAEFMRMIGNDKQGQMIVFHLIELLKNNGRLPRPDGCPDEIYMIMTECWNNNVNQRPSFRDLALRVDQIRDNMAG

For `Cc1ccc(C(=O)Nc2cccc(C(F)(F)F)c2)cc1-c1ccc2c(-c3cnn(C4CC4)c3)n[nH]c2c1`, the inhibition in data set [1] was found to be 100%; in [3], 18.1%; in data set [5], 0%; in data set [7], 4.4%; in data set [8], 16.8%; in [11] it was 0.9%. Moreover, the inhibition worked out at 2.5% in data set [12], 1.1% in data set [13], 10% in data set [14] and 46.8% in data set [15]. Further, the Fa at 2 h, 5 µM in data set [2] came to 48.6%. Further, the IC50 with KG-1 [4] and in the data set on KG-1 [16] was 108 nM in each case. Besides, the inhibition entry in [6] was “Active”. Further, in [9], the AUC(0-inf) turned out to be 7680 ng·h/mL. Besides, in data set [10], the solubility amounted to 2 µM (≈ 1 µg/mL).
